The text below walks through data of ChEMBL document CHEMBL3632546 (Eur J Med Chem, 2015).

For orientation: pIC50 means the negative decadic logarithm of the IC50, by convention in mol/L.

pIC50: −log10 of the molar value. Activity calls are given as the source filed them. No cut-off for these calls is given here.

For the first assay, the system named is Mus musculus. The assay is described as follows: Antihypersensitive activity in double transgenic hypertensive mouse harboring human angiotensinogen and human renin genes assessed as reduction of mean arterial blood pressure at 17 to 34 umol/kg, po monitored 24 hrs post dose. Format: functional, organism-based.
For `COCCCOc1cc(C[C@@H](C[C@H](N)[C@@H](O)C[C@H](C(=O)NCC(C)(C)Cn2cc(CCO)nn2)C(C)C)C(C)C)ccc1OC.Cl`, the outcome was Active.

The test system of a further assay is Mus musculus. As to the kind of experiment: Antihypersensitive activity in double transgenic hypertensive mouse harboring human angiotensinogen and human renin genes assessed as reduction of mean arterial blood pressure at 8.5 umol/kg, po monitored 24 hrs post dose. Format: functional, organism-based.
With `COCCCOc1cc(C[C@@H](C[C@H](N)[C@@H](O)C[C@H](C(=O)NCC(C)(C)Cn2cc(CCO)nn2)C(C)C)C(C)C)ccc1OC.Cl`, the result was Active. On to `COCCCOc1cc(C[C@@H](C[C@H](N)[C@@H](O)C[C@H](C(=O)NCC(C)(C)C(N)=O)C(C)C)C(C)C)ccc1OC`, for which the result was Active.

The next assay concerns the target T1, Cathepsin E (Homo sapiens) (UniProt P14091).
T1 sequence (whole entry): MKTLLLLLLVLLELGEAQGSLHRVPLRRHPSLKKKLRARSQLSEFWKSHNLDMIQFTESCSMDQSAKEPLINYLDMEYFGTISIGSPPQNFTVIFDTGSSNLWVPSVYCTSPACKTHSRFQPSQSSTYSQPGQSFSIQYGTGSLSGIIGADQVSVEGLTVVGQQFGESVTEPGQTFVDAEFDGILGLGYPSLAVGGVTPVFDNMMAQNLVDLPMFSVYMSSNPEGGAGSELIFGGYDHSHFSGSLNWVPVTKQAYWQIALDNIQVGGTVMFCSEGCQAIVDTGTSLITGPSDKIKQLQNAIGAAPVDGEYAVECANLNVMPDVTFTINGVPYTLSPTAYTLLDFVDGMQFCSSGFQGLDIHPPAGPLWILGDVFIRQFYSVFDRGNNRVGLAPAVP
The assay is described as follows: Inhibition of human recombinant cathepsin E preincubated for 30 mins followed by substrate addition measured after 15 mins by fluorescence analysis.
Consider `COCCCOc1cc(C[C@@H](C[C@H](N)[C@@H](O)C[C@H](C(=O)NCC(C)(C)Cn2cc(CCO)nn2)C(C)C)C(C)C)ccc1OC.Cl`, for which the inhibition entry was “inactive”.

In the next assay the target is Cathepsin D (Homo sapiens) (UniProt P07339). As to the kind of experiment: Inhibition of human recombinant cathepsin D preincubated for 30 mins followed by substrate addition measured after 15 mins by fluorescence analysis.
Chain of Cathepsin D (Homo sapiens) (P07339 65-162 limits assumed): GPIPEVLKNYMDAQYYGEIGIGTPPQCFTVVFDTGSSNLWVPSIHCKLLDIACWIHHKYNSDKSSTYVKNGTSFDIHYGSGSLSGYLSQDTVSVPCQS
Chain of Cathepsin D (Homo sapiens) (P07339 169-412 limits assumed): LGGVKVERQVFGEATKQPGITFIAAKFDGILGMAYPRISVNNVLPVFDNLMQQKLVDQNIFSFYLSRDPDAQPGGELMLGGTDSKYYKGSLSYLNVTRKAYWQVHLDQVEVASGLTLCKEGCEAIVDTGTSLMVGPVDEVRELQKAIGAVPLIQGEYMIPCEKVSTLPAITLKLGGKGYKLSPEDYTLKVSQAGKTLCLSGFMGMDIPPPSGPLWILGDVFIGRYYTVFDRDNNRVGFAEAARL
With `COCCCOc1cc(C[C@@H](C[C@H](N)[C@@H](O)C[C@H](C(=O)NCC(C)(C)Cn2cc(CCO)nn2)C(C)C)C(C)C)ccc1OC.Cl`, the inhibition result is “inactive”.

In another assay the test system is Mus musculus. The assay is described as follows: Antihypersensitive activity in po dosed double transgenic hypertensive mouse harboring human angiotensinogen and human renin genes assessed as reduction of mean arterial blood pressure monitored 24 hrs post dose. Format: functional, organism-based.
For `COCCCOc1cc(C[C@@H](C[C@H](N)[C@@H](O)C[C@H](C(=O)NCC(C)(C)Cn2cc(CCO)nn2)C(C)C)C(C)C)ccc1OC.Cl`, the Activity result is “Dose-dependent effect”.

The subject of a further assay is Mus musculus. As to the kind of experiment: Antihypersensitive activity in po dosed double transgenic hypertensive mouse harboring human angiotensinogen and human renin genes assessed as time duration for sustained reduction of mean arterial blood pressure monitored 24 hrs post dose. Format: functional.
With `COCCCOc1cc(C[C@@H](C[C@H](N)[C@@H](O)C[C@H](C(=O)NCC(C)(C)Cn2cc(CCO)nn2)C(C)C)C(C)C)ccc1OC.Cl`, the Time is 14 h.

For a further assay, the target named is T2, Renin (Homo sapiens, UniProt P00797).
T2 sequence (P00797 whole entry): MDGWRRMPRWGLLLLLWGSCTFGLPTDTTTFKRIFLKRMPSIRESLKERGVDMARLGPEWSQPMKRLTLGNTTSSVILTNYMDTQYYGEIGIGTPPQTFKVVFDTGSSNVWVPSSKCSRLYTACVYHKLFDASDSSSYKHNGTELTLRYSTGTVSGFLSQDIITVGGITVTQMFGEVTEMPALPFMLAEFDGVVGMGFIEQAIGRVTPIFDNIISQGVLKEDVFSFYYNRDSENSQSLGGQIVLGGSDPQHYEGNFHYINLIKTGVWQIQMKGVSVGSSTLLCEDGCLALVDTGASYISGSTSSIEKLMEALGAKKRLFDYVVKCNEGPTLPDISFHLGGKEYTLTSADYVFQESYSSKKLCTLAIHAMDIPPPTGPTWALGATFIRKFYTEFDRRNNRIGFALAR
As to the kind of experiment: Inhibition of human recombinant renin preincubated for 30 mins followed by substrate addition measured after 15 mins by fluorescence analysis. The essentials: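 Fluorogenic renin kit (Ex/Em 490/520 nm). Reaction started with pre-warmed renin substrate (20 µM solution) and run 15 min at 37 °C. RFU read with substrate-only wells as background. Vehicle, buffer and peptide inhibitor (10 µM solution) controls included.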
With `COCCCOc1cc(C[C@@H](C[C@H](N)[C@@H](O)C[C@H](C(=O)NCC(C)(C)CCOc2ccccc2)C(C)C)C(C)C)ccc1OC`, the pIC50 was 8.07. Still for that read-out and setting: to `COCCCOc1cc(C[C@@H](C[C@H](N)[C@@H](O)C[C@H](C(=O)N[C@H](C)c2ccc(Br)cc2)C(C)C)C(C)C)ccc1OC` belongs 7.47; to `COCCCOc1cc(C[C@@H](C[C@H](N)[C@@H](O)C[C@H](C(=O)NCC(C)(C)Cc2ccc(OC(F)(F)F)cc2)C(C)C)C(C)C)ccc1OC`, 7.87; to `COCCCOc1cc(C[C@@H](C[C@H](N)[C@@H](O)C[C@H](C(=O)NCCc2ccccn2)C(C)C)C(C)C)ccc1OC`, 8.59. Still for that read-out and setting: to `COCCCOc1cc(C[C@@H](C[C@H](N)[C@@H](O)C[C@H](C(=O)NCC(C)(C)Cc2ccccc2)C(C)C)C(C)C)ccc1OC` belongs 7.47; to `COCCCOc1cc(C[C@@H](C[C@H](N)[C@@H](O)C[C@H](C(=O)NCC(C)(C)Cn2cc(CCO)nn2)C(C)C)C(C)C)ccc1OC.Cl`, 9.15; to `COCCCOc1cc(C[C@@H](C[C@H](N)[C@@H](O)C[C@H](C(=O)NCC(C)(C)Cn2cc(CO)nn2)C(C)C)C(C)C)ccc1OC`, 9.05.

Take `COCCCOc1cc(C[C@@H](C[C@H](N)[C@@H](O)C[C@H](C(=O)NCC(C)(C)Cc2ccncc2)C(C)C)C(C)C)ccc1OC`: the pIC50 is 8.82. Same read-out and setting: the result for `COCCCOc1cc(C[C@@H](C[C@H](N)[C@@H](O)C[C@H](C(=O)NCCc2ccccc2Cl)C(C)C)C(C)C)ccc1OC` reads 7.56; that for `COCCCOc1cc(C[C@@H](C[C@H](N)[C@@H](O)C[C@H](C(=O)NCC(C)(C)Cn2cc(CN(C)C)nn2)C(C)C)C(C)C)ccc1OC`, 8.72.

Turning to `COCCCOc1cc(C[C@@H](C[C@H](N)[C@@H](O)C[C@H](C(=O)NCC(C)(C)Cc2cccc(Cl)c2)C(C)C)C(C)C)ccc1OC`, the pIC50 is 8.01. The same measure, in the same setting: to `COCCCOc1cc(C[C@@H](C[C@H](N)[C@@H](O)C[C@H](C(=O)NCC(C)(C)Cc2cc(F)ccc2F)C(C)C)C(C)C)ccc1OC` belongs 7.91; to `COCCCOc1cc(C[C@@H](C[C@H](N)[C@@H](O)C[C@H](C(=O)NCC(C)(C)Cc2ccc3ccccc3c2)C(C)C)C(C)C)ccc1OC`, 7.95.

In the case of `COCCCOc1cc(C[C@@H](C[C@H](N)[C@@H](O)C[C@H](C(=O)NCC(C)(C)Cc2c(F)cccc2F)C(C)C)C(C)C)ccc1OC`, the pIC50 is 7.79. Still for that read-out and setting: to `COCCCOc1cc(C[C@@H](C[C@H](N)[C@@H](O)C[C@H](C(=O)NCC(C)(C)Cc2ccccc2F)C(C)C)C(C)C)ccc1OC` belongs 8.04. The same measure, in the same setting: the result for `COCCCOc1cc(C[C@@H](C[C@H](N)[C@@H](O)C[C@H](C(=O)NCC(C)(C)Cn2cc(CN(C(C)C)C(C)C)nn2)C(C)C)C(C)C)ccc1OC` reads 8.57; that for `COCCCOc1cc(C[C@@H](C[C@H](N)[C@@H](O)C[C@H](C(=O)NCC(C)(C)CC2CCCCC2)C(C)C)C(C)C)ccc1OC`, 7.81; that for `COCCCOc1cc(C[C@@H](C[C@H](N)[C@@H](O)C[C@H](C(=O)NCC(C)(C)Cn2cc(-c3ccccn3)nn2)C(C)C)C(C)C)ccc1OC`, 8.82. Take `COCCCOc1cc(C[C@@H](C[C@H](N)[C@@H](O)C[C@H](C(=O)N[C@H](C)c2ccc(Cl)cc2)C(C)C)C(C)C)ccc1OC`: the pIC50 is 7.52.

As for `COCCCOc1cc(C[C@@H](C[C@H](N)[C@@H](O)C[C@H](C(=O)NCC(C)(C)Cn2cc(C(C)(C)C)nn2)C(C)C)C(C)C)ccc1OC`, the pIC50 was 8.15. Turning to `COCCCOc1cc(C[C@@H](C[C@H](N)[C@@H](O)C[C@H](C(=O)NCC(C)(C)CCN2CCOCC2)C(C)C)C(C)C)ccc1OC`, the pIC50 was 8.74.

Consider `CCN(CC)Cc1cn(CC(C)(C)CNC(=O)[C@@H](C[C@H](O)[C@@H](N)C[C@H](Cc2ccc(OC)c(OCCCOC)c2)C(C)C)C(C)C)nn1`, for which the pIC50 was 8.68. On the same count and under the same terms, to `COCCCOc1cc(C[C@@H](C[C@H](N)[C@@H](O)C[C@H](C(=O)N[C@@H](C)c2ccc(Cl)cc2)C(C)C)C(C)C)ccc1OC` belongs 7.82; to `COCCCOc1cc(C[C@@H](C[C@H](N)[C@@H](O)C[C@H](C(=O)NCC(C)(C)Cn2cc(C3CC3)nn2)C(C)C)C(C)C)ccc1OC`, 8.80.

Consider `CCCCc1cn(CC(C)(C)CNC(=O)[C@@H](C[C@H](O)[C@@H](N)C[C@H](Cc2ccc(OC)c(OCCCOC)c2)C(C)C)C(C)C)nn1`, for which the pIC50 was 8.24.

`COCCCOc1cc(C[C@@H](C[C@H](N)[C@@H](O)C[C@H](C(=O)NCCc2cccc(OC)c2)C(C)C)C(C)C)ccc1OC`: the pIC50 was 8.14. Still for that read-out and setting: to `COCCCOc1cc(C[C@@H](C[C@H](N)[C@@H](O)C[C@H](C(=O)NCC(C)(C)Cc2ccc(OC)cc2)C(C)C)C(C)C)ccc1OC` belongs 7.99.

Consider `COCCCOc1cc(C[C@@H](C[C@H](N)[C@@H](O)C[C@H](C(=O)NCC(C)(C)Cc2cccc(OC)c2)C(C)C)C(C)C)ccc1OC`, for which the pIC50 was 7.91. Same read-out and setting: the result for `COCCCOc1cc(C[C@@H](C[C@H](N)[C@@H](O)C[C@H](C(=O)NCC(C)(C)Cn2cc(-c3ccccc3)nn2)C(C)C)C(C)C)ccc1OC` reads 8.30; that for `COCCCOc1cc(C[C@@H](C[C@H](N)[C@@H](O)C[C@H](C(=O)N[C@@H](C)c2ccc(Br)cc2)C(C)C)C(C)C)ccc1OC`, 7.68. Still for that read-out and setting: to `COCCCOc1cc(C[C@@H](C[C@H](N)[C@@H](O)C[C@H](C(=O)NCC(C)(C)Cn2cc(CN3CCOCC3)nn2)C(C)C)C(C)C)ccc1OC` belongs 8.96; to `COCCCOc1cc(C[C@@H](C[C@H](N)[C@@H](O)C[C@H](C(=O)NCC(C)(C)Cc2cccnc2)C(C)C)C(C)C)ccc1OC`, 8.66; to `COCCCOc1cc(C[C@@H](C[C@H](N)[C@@H](O)C[C@H](C(=O)NCC(C)(C)Cn2cc(C3(O)CCCC3)nn2)C(C)C)C(C)C)ccc1OC`, 8.28. On the same count and under the same terms, to `COCCCOc1cc(C[C@@H](C[C@H](N)[C@@H](O)C[C@H](C(=O)NCCc2ccc3c(c2)OCO3)C(C)C)C(C)C)ccc1OC` belongs 7.96; to `COCCCOc1cc(C[C@@H](C[C@H](N)[C@@H](O)C[C@H](C(=O)NCC(C)(C)Cn2cc(CN3CCCCC3)nn2)C(C)C)C(C)C)ccc1OC`, 9.00.

Regarding `COCCCOc1cc(C[C@@H](C[C@H](N)[C@@H](O)C[C@H](C(=O)NCC(C)(C)Cc2cccc(F)c2)C(C)C)C(C)C)ccc1OC`, the pIC50 was 8.01.

Consider `CCCCCCc1cn(CC(C)(C)CNC(=O)[C@@H](C[C@H](O)[C@@H](N)C[C@H](Cc2ccc(OC)c(OCCCOC)c2)C(C)C)C(C)C)nn1`, for which the pIC50 was 7.77. On the same count and under the same terms, to `COCCCOc1cc(C[C@@H](C[C@H](N)[C@@H](O)C[C@H](C(=O)NCC(C)(C)Cn2cc(-c3ccc(C)cc3)nn2)C(C)C)C(C)C)ccc1OC` belongs 7.88; to `COCCCOc1cc(C[C@@H](C[C@H](N)[C@@H](O)C[C@H](C(=O)NCC(C)(C)Cn2cc(C(C)O)nn2)C(C)C)C(C)C)ccc1OC` (stereo partly drawn), 8.96; to `COCCCOc1cc(C[C@@H](C[C@H](N)[C@@H](O)C[C@H](C(=O)NCC(C)(C)Cn2ccnn2)C(C)C)C(C)C)ccc1OC`, 8.70.

The next assay has as its system Mus musculus. As to the kind of experiment: Antihypersensitive activity in po dosed double transgenic hypertensive mouse harboring human angiotensinogen and human renin genes assessed as maximum reduction of mean arterial blood pressure monitored 24 hrs post dose. Format: functional.
In the case of `COCCCOc1cc(C[C@@H](C[C@H](N)[C@@H](O)C[C@H](C(=O)NCC(C)(C)Cn2cc(CCO)nn2)C(C)C)C(C)C)ccc1OC.Cl`, the Activity stood at 40 mmHg.
